Experimental data as given in ChEMBL document CHEMBL1799966, “Synthesis and anticancer activity of oxindole derived imidazo[1,5-a]pyrazines” (Eur J Med Chem, 2011).
Activity calls are given as the source filed them. No cut-off for these calls is given here.

Experiments:
A549 [1] = test: Induction of apoptosis in human A549 cells assessed as apoptotic bodies formation at 6.5 uM after 24 to 48 hrs by Hoechst 33342 staining; format: functional, cell-based
How it was run: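 A549 cells were grown 24 h on coverslips at 10,000 cells, then exposed to 6.5 µM for 24 h and 48 h, with 0.001% DMSO vehicle controls. Hoechst 33342 (0.5 µg/mL) with 4% paraformaldehyde was applied for 30 min at 37 °C. Random fields were examined by fluorescence microscopy, scoring relative fluorescence and nuclear fragmentation.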

A549 [2] = test: Growth inhibition of human A549 cells; format: functional, cell-based
How it was run: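 MTT reduction assay. Cells were seeded at 1 × 10^4 per well in DMEM with 10% FBS and pre-incubated 24 h at 37 °C under CO2. Compounds were diluted in medium and incubated 24 h. Medium was then removed, MTT (5 mg/mL stock) added for 4 h, formazan dissolved in DMSO, and absorbance read at 540 nm.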

A549 [3] = test: Induction of cell cycle arrest in human A549 cells assessed as accumulation at G0/G1 phase at 6.5 uM after 24 hrs by propidium iodide staining-based FACS analysis (reference value: 56.26 %); format: functional
How it was run: (§1)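 A549 cells (1 × 10^6) in six-well plates received 6.5 µM (final) for 24 h or 48 h. Floating and adherent cells were fixed in 70% ethanol, washed in PBS, then stained for 20 min with 50 µg/mL propidium iodide in hypotonic citrate/Triton X-100 buffer with DNase-free RNase A. Cells were analysed by FACS.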

A549 [4] = test: Induction of cell cycle arrest in human A549 cells assessed as accumulation at sub G1 phase at 6.5 uM after 48 hrs by propidium iodide staining-based FACS analysis (reference value: 1.02 %); format: functional; how it was run: as §1
A549 [5] = test: Induction of cell cycle arrest in human A549 cells assessed as accumulation at G0/G1 phase at 6.5 uM after 48 hrs by propidium iodide staining-based FACS analysis (reference value: 56.26 %); format: functional; how it was run: as §1
A549 [6] = test: Induction of cell cycle arrest in human A549 cells assessed as accumulation at S phase at 6.5 uM after 48 hrs by propidium iodide staining-based FACS analysis (reference value: 19.21 %); format: functional; how it was run: as §1
A549 [7] = test: Induction of cell cycle arrest in human A549 cells assessed as accumulation at G2/M phase at 6.5 uM after 48 hrs by propidium iodide staining-based FACS analysis (reference value: 20.92 %); format: functional; how it was run: as §1
A549 [8] = test: Induction of apoptosis in human A549 cells assessed as viable cells at 6.5 uM after 24 hrs using Annexin V-FITC and PI staining by flow cytometry (reference value: 11.1 %); format: functional; conditions: A549, 24 h, read-out: Activity
A549 [9] = test: Induction of apoptosis in human A549 cells assessed as apoptotic cells at 6.5 uM after 24 hrs using Annexin V-FITC and PI staining by flow cytometry (reference value: 2.6 %); format: functional
A549 [10] = test: Induction of apoptosis in human A549 cells assessed as apoptotic cells at 6.5 uM after 48 hrs using Annexin V-FITC and PI staining by flow cytometry (reference value: 2.6 %); format: functional
A549 [11] = test: Induction of apoptosis in human A549 cells assessed as late apoptotic cells at 6.5 uM after 48 hrs using Annexin V-FITC and PI staining by flow cytometry (reference value: 85.7 %); format: functional
A549 [12] = test: Induction of apoptosis in human A549 cells assessed as pre-necrotic cells at 6.5 uM after 48 hrs using Annexin V-FITC and PI staining by flow cytometry (reference value: 0.5 %); format: functional
K562 = test: Cytotoxicity against human K562 cells; format: functional
How it was run: (§2)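 NCI 60-cell panel second-stage testing by NCI standard procedures. Compound was dissolved in DMSO and tested at five 10-fold dilutions: 10^-4, 10^-5, 10^-6, 10^-7 and 10^-8 M.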

A549 [13] = test: Cytotoxicity against human A549 cells; format: functional
HOP-62 = test: Cytotoxicity against human HOP62 cells; format: functional; how it was run: as §2
NCI-H226 = test: Cytotoxicity against human NCI-H226 cells; format: functional; how it was run: as §2
NCI-H322M = test: Cytotoxicity against human NCI-H322M cells; format: functional; how it was run: as §2
NCI-H522 = test: Cytotoxicity against human NCI-H522 cells; format: functional; how it was run: as §2
COLO 205 = test: Cytotoxicity against human COLO205 cells; format: functional; how it was run: as §2
HCT-116 = test: Cytotoxicity against human HCT116 cells; format: functional; how it was run: as §2
HCT-15 = test: Cytotoxicity against human HCT15 cells; format: functional; how it was run: as §2
SF-295 = test: Cytotoxicity against human SF295 cells; format: functional; how it was run: as §2
SNB-19 = test: Cytotoxicity against human SNB19 cells; format: functional
How it was run: (§3)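 NCI 60-cell-line panel protocol. Primary screen used a single 10^-5 M concentration with 48 h incubation, and percent growth was read against untreated cells by sulforhodamine B protein staining. The five-dose follow-up used a DMSO solution at five 10-fold dilutions from 10^-4 to 10^-8 M.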

SNB-75 [14] = test: Cytotoxicity against human SNB75 cells; format: functional; how it was run: as §3
DU-145 = test: Cytotoxicity against human DU145 cells; format: functional; how it was run: as §2
Malme-3M = test: Cytotoxicity against human MALME-3M cells; format: functional; how it was run: as §2
M14 = test: Cytotoxicity against human M14 cells; format: functional; how it was run: as §2
LOX IMVI = test: Cytotoxicity against human LOXIMVI cells; format: functional; how it was run: as §2
SK-MEL-2 = test: Cytotoxicity against human SK-MEL-2 cells; format: functional; how it was run: as §2
SK-MEL-5 = test: Cytotoxicity against human SK-MEL-5 cells; format: functional; how it was run: as §3
UACC-257 = test: Cytotoxicity against human UACC257 cells; format: functional; how it was run: as §3
UACC-62 = test: Cytotoxicity against human UACC62 cells; format: functional; how it was run: as §3
OVCAR-5 = test: Cytotoxicity against human OVCAR5 cells; format: functional; how it was run: as §2
OVCAR-8 = test: Cytotoxicity against human OVCAR8 cells; format: functional; how it was run: as §2
786-0 = test: Cytotoxicity against human 786-0 cells; format: functional; how it was run: as §2
A498 = test: Cytotoxicity against human A498 cells; format: functional; how it was run: as §2
ACHN = test: Cytotoxicity against human ACHN cells; format: functional; how it was run: as §2
RXF 393 = test: Cytotoxicity against human RXF393 cells; format: functional; how it was run: as §2
SN12C = test: Cytotoxicity against human SN12C cells; format: functional; how it was run: as §3
TK-10 = test: Cytotoxicity against human TK10 cells; format: functional; how it was run: as §3
UO-31 = test: Cytotoxicity against human UO31 cells; format: functional; how it was run: as §3
MCF7 = test: Cytotoxicity against human MCF7 cells; format: functional; how it was run: as §2
MDA-MB-231 = test: Cytotoxicity against human MDA-MB-231 cells; format: functional; how it was run: as §2
BT-549 = test: Cytotoxicity against human BT549 cells; format: functional; how it was run: as §2
SNB-75 [15] = test: Anticancer activity against human SNB75 cells assessed as mean cell growth at 10^-5 M after 48 hrs by SRB assay; format: functional
How it was run: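 NCI-60 primary screen run to the US NCI protocol. Compound added at a single concentration of 10^-5 M and cultures incubated 48 h. The end point was sulforhodamine B (SRB) protein staining, reported as percent growth of treated cells relative to untreated control cells.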

Structure (SMILES): O=C1Nc2ccccc2/C1=C\c1nc(-c2ccccc2F)n2ccccc12
- Activity (A549 [1]): Active
- IC50 (A549 [2]): 6.5 µM
- Activity (A549 [3]): 66.2%
- Activity (A549 [4]): 6.56%
- Activity (A549 [5]): 75.85%
- Activity (A549 [6]): 5.74%
- Activity (A549 [7]): 10.12%
- viability at 6.5 µM (A549 [8]): 31.2%
- Activity (A549 [9]): 61.5%
- Activity (A549 [10]): 87.4%
- Activity (A549 [11]): 3.4%
- Activity (A549 [12]): 0.9%
- GI50 (K562): 6.35 µM
- GI50 (A549 [13]): 3.46 µM
- GI50 (HOP-62): 2.37 µM
- GI50 (NCI-H226): 4.78 µM
- GI50 (NCI-H322M): 4.16 µM
- GI50 (NCI-H522): 2.18 µM
- GI50 (COLO 205): 4.08 µM
- GI50 (HCT-116): 1.97 µM
- GI50 (HCT-15): 13 µM
- GI50 (SF-295): 3.65 µM
- GI50 (SNB-19): 4.7 µM
- GI50 (SNB-75 [14]): 1.79 µM
- GI50 (DU-145): 3.26 µM
- GI50 (Malme-3M): 3.07 µM
- GI50 (M14): 5.65 µM
- GI50 (LOX IMVI): 4.15 µM
- GI50 (SK-MEL-2): 6.81 µM
- GI50 (SK-MEL-5): 2.8 µM
- GI50 (UACC-257): 5.2 µM
- GI50 (UACC-62): 6.32 µM
- GI50 (OVCAR-5): 1.8 µM
- GI50 (OVCAR-8): 2.49 µM
- GI50 (786-0): 3.44 µM
- GI50 (A498): 2.81 µM
- GI50 (ACHN): 3.3 µM
- GI50 (RXF 393): 3.41 µM
- GI50 (SN12C): 4.32 µM
- GI50 (TK-10): 4.05 µM
- GI50 (UO-31): 2.12 µM
- GI50 (MCF7): 2.1 µM
- GI50 (MDA-MB-231): 2.27 µM
- GI50 (BT-549): 3.36 µM
- Activity (SNB-75 [15]): 18.49%
